Screening data from PubChem.
OX1R antag-1: blocks the human orexin 1 receptor | 0.43% of 330,000 active | CHO/OX1R cells, Fluo-8 calcium fluorescence, orexin A | O43613 | inhibition, % at 5 µM;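 active = inhibition above its plate's threshold, mean inhibition of all tested compounds on the plate plus 3 SD, cut at about 37% in these data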
CHO parental Ca: counter-screen: ATP calcium response change in parental CHO cells; parental CHO-K1, ATP-induced calcium, Fluo-8 fluorescence; inhibition, % at 5.6 µM; 0.63% of 330,000 active; AID 463079;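 active = inhibition above that plate's mean sample inhibition plus 3 SD, cut at about 26% in these data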
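Assay system – parental CHO cells · Reagent – ATP stimulus · Detection – intracellular calcium via Fluo-8 no-wash fluorescent dye · Evaluation – percent inhibition of ATP-evoked calcium rise, normalized to controls · Controls – ATP wells versus no-ATP DMSO wells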
TAAR1 agonist: agonists of human TAAR1 | activation, % at 3 µM | 0.99% of 360,000 active | AID 624467 | Q96RJ0 | CHO RD-HGA16 TAAR1, Fluo-8 calcium fluorescence; vehicle wells 0%, saturating PEA agonist 100%;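 active = activation above the mean activation of all test compounds in the run plus 3 SD, cut at about 38% in these data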
Target sequence (Q96RJ0 whole entry, looked up): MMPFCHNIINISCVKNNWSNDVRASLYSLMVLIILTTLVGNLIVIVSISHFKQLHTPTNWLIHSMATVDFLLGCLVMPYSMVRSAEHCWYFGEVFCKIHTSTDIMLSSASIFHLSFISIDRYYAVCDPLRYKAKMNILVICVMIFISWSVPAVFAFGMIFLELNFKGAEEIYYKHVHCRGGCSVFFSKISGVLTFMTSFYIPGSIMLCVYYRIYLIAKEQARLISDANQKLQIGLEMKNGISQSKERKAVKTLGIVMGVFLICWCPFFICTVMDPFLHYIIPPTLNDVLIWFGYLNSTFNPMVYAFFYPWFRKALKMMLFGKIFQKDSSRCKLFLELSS
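test system = CHO RD-HGA16 cells carrying human TAAR1 plus Gα16 | schedule = 17-24 h seeding, 75 min 37 °C dye, 30 min RT | compound dosing = 3 µM single concentration | control set = DMSO and PEA EC100 | replicates = n 1 | signal = Fluo-8 fluorescence, 5 s baseline then 140 s kinetic read | measure = percent activation vs PEA EC100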
GPR7 antagonist: human neuropeptides B/W receptor 1 antagonism. inhibition, % at 4.4 µM. AID 1861. GPR7-expressing cells, fluorescence antagonist assay. P48145. 1.1% of 290,000 active; in the data active = inhibition above about 16%, passing the limit was not always enough;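 note: cells stimulated with the agonist NPW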
Target sequence (P48145 whole entry, looked up): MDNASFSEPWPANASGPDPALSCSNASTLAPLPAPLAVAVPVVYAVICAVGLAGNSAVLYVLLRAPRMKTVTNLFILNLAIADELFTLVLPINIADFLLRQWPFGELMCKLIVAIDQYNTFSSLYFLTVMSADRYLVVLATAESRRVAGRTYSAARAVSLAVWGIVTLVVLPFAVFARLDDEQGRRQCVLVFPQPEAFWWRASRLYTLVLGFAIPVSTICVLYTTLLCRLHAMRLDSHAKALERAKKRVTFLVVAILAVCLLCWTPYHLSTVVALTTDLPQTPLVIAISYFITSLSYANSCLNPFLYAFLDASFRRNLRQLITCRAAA
OX1R antag-2: OX1R (human) antagonism; inhibition, % at 6.6 µM; 1.8% of 330,000 active; AID 485270; OX1R-expressing cells, FRET antagonist read-out; in the data active = inhibition mostly above about 38%, no sharp cut-off; inactive = mostly below about 40%
TAAR1 antagonist: antagonists of human TAAR1 | CHO RD-HGA16 TAAR1, Fluo-8 calcium fluorescence, antagonist | 1.5% of 360,000 active | inhibition, % at 3 µM | AID 624466;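 active = inhibition above a per-plate cutoff, the mean inhibition of test compounds on that plate plus 3 SD, cut at about 49% in these data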
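Test system – hTAAR1-expressing CHO RD-HGA16 cells, Gα16-coupled · Reagent – β-PEA at EC80 concentration, post-compound challenge · Compound dosing – 3 µM, single point · Timing – 140 s kinetic read after compound, 140 s after agonist · Detection – Fluo-8 intracellular calcium dye fluorescence, real-time kinetic reads · Control set – DMSO and EC80 PEA controls · Repeats – n of 1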
GPR7 antag conf: confirmation of human GPR7 antagonists; 52% of 2,400 active; GPR7-expressing cells, calcium fluorescence antagonist mode; shares compounds with GPR7 antagonist; inhibition, % at 4.4 µM; in the data active = inhibition above about 24%;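 note: stimulated with the GPR7 agonist NPW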
MCHR1 antagonist: antagonizes human MCHR1, a GPR7 antagonist counter-screen; shares compounds with GPR7 antagonist; MCHR1-expressing cells, fluorescence antagonist assay; inhibition, % at 4.4 µM; 62% of 2,400 active; AID 2148; in the data active = inhibition above about 22%
Numbers stand for hits; i = inactive; nt = not tested or not shown. An excerpt weighted towards active compounds, which were near 4.5% of everything screened.

SMILES	OX1R antag-1	CHO parental Ca	TAAR1 agonist	GPR7 antagonist	OX1R antag-2	TAAR1 antagonist	GPR7 antag conf	MCHR1 antagonist
Cc1nc2cc(NC(=O)c3ccc(S(=O)(=O)N(C)c4ccccc4)cc3)ccc2o1	i	i	i	44.7	i	51.1	63.4	81.1
Cc1c(NC(=O)c2cccs2)cccc1-c1nc2ccccc2s1	i	i	i	33.2	i	i	44.5	64.3
CC1(C(=O)NS(=O)(=O)c2ccccc2)CCN1C(=O)c1ccc(C2CCCCC2)cc1 (configuration not stated)	nt	nt	i	nt	nt	i	nt	nt
CCOC(=O)N/N=C/c1cn(CCCOc2ccccc2)c2ccccc12	i	i	i	27	i	i	i	44
COc1ccc(CC(=O)N/N=C(\C)c2cccs2)cc1	i	i	i	30.8	i	i	i	i
O=C(CCN1CCc2ccccc2C1)c1ccc2c(c1)OCCO2	i	i	nt	23.2	i	nt	i	22.2
O=C(CCCN1C(=O)/C(=C\c2cccs2)SC1=S)Nc1ccccc1O	nt	nt	i	nt	nt	i	nt	nt
O=C(COC(=O)c1cc(S(=O)(=O)N2CCOCC2)cs1)c1ccccc1	i	i	i	25.5	i	i	i	i
Cc1sc2ncnc(N3CCC(C(=O)Nc4nnc(CC(C)C)s4)CC3)c2c1C	i	i	i	nt	i	i	nt	nt
CC(C)c1ccc(-n2cccc2/C=C2/C(=N)N3C=CSC3=NC2=O)cc1	i	i	i	i	i	i	nt	nt
CC(C)N1CCN(Cc2cc3ccccc3[nH]2)CC1CCO (configuration not stated)	i	i	i	i	i	i	nt	nt
COc1ccccc1CNS(=O)(=O)c1ccc(Cl)s1	i	i	i	23	i	i	i	i
C[C@H](O)[C@@H]1CN2CCc3c([nH]c4ccccc34)[C@@H]2C[C@@H]1N(C)Cc1cc(Cl)cc(Cl)c1	nt	nt	i	nt	nt	i	nt	nt
COc1ccccc1C1CC(=O)Oc2ccc(C(C)(C)C)cc21 (configuration not stated)	i	i	i	nt	i	i	nt	nt
CNCc1ccc(OCc2ccccc2)c(OC)c1	i	i	i	i	i	i	nt	nt
CC(OC(=O)CCCNC(=O)c1ccc(Cl)cc1)C(=O)N(C)Cc1ccccc1 (configuration not stated)	i	i	i	34.5	i	i	i	i
CCC(C)(C(=O)NC1CCCC1)N(Cc1cccs1)C(=O)c1ccc2c(c1)OCO2 (configuration not stated)	i	i	i	29.1	i	i	29.1	24.6
COC(=O)c1cc2c(c3c4cc(OC)ccc4n(S(=O)(=O)c4cccc(C)c4)c13)C(=O)N(C)C2	nt	nt	i	nt	nt	i	nt	nt
CC(C)(C)NC(=O)c1oc2ccccc2c1COc1ccccc1	i	i	i	26.4	i	i	i	34.6
O=[N+]([O-])c1c(Nc2cccc(O)c2)cc(Cl)c2nonc12	46.9	43.0	i	35.3	94.3	i	80.7	100.6
CCOC1=C2CN(S(=O)(=O)c3ccc(C)cc3)[C@H](c3ccccc3)C[C@@H]2N(S(=O)(=O)c2ccc(C)cc2)[C@H](c2ccccc2)C1	nt	nt	i	nt	nt	i	nt	nt
COc1ccc(OC)c(CN2C(=O)CSCC2(C)C(=O)NCc2ccccc2)c1 (configuration not stated)	nt	nt	i	nt	nt	i	nt	nt
CC1(C)Cc2c(C#N)c(N)n(-c3ccccc3)c(=S)c2CO1	i	i	i	92	i	i	i	i
Cc1ccc([N+](=O)[O-])cc1NC(=O)Nc1cccc(F)c1	nt	nt	i	39.6	nt	i	62.5	64.7
CC(=O)c1ccc(S(=O)(=O)N2CCN(c3ccccc3F)CC2)cc1	i	i	i	25.4	i	i	25.2	23.3
SMILES	OX1R antag-1	CHO parental Ca	TAAR1 agonist	GPR7 antagonist	OX1R antag-2	TAAR1 antagonist	GPR7 antag conf	MCHR1 antagonist
COc1ccc(C(=O)OCC(=O)Nc2nnc(-c3ccccc3)o2)cc1	i	i	i	32.4	52.0	i	i	i
COc1ccc2c(c1)sc(N)[n+]2Cc1cc(C)cc2cccnc12	i	i	i	37.6	i	i	40.5	56.7
Cc1c(C(=O)N2CCCCC2C)sc2ncnc(N3CCc4ccccc4C3)c12 (configuration not stated)	i	i	i	27	i	i	i	35
N#C/C(=C\c1ccccc1)C(=O)NCc1ccc(F)cc1	i	i	i	22.5	i	i	43.3	46.7
COc1cc(-c2cc(C(=O)Nc3ccc(S(N)(=O)=O)cc3)c3ccccc3n2)cc(OC)c1OC	i	i	i	i	i	i	nt	nt
CCCS(=O)(=O)NC(=O)C1(C)CCCN(C(=O)c2ccc(C#N)cc2)C1 (configuration not stated)	nt	nt	i	nt	nt	i	nt	nt
Nc1[nH]c(C(=O)c2ccccc2)c(-c2ccc(F)cc2)c1C(=O)c1c[nH]c2ccccc12	nt	nt	i	nt	nt	i	nt	nt
CCn1c(SCCOc2ccc(Cl)cc2)nnc1-c1cccs1	i	i	i	29	i	i	i	31
CC(C)CC[n+]1ccccc1/C=C/c1ccc(N(C)C)cc1	i	61	i	76	i	i	78	72
COc1ccccc1CNC(=O)Nc1nc(C(N)C(C)C)cs1 (configuration not stated)	nt	nt	i	nt	nt	i	nt	nt
Cc1cccc(C)c1Nc1nnc(SCc2cc([N+](=O)[O-])cc3c2OCOC3)s1	i	i	i	i	i	i	nt	nt
CC1(c2ccccc2)NC(=O)N(CC(=O)NCCN2C(=O)S/C(=C\c3cccnc3)C2=O)C1=O (configuration not stated)	nt	nt	i	nt	nt	i	nt	nt
COC(=O)[C@]12C[C@H](CC(=O)NCCCCc3ccccc3)C(=O)N(Cc3ccccc3)C1=C[C@H](C1CCCC1)O[C@@H]2C	nt	nt	i	nt	nt	i	nt	nt
Cc1nn(-c2ccc(NC(=O)c3ccncc3)cc2)c(C)c1Cl	nt	nt	i	32	nt	i	52	65
Cc1cc([N+](=O)[O-])cc(C)c1OCC(=O)N/N=C/c1ccc(OC(=O)c2ccccc2)cc1	i	i	i	nt	i	i	nt	i
Cc1ccc(-c2nn3c(C)nnc3s2)cc1NC(=O)c1cccs1	i	i	i	i	i	i	nt	nt
Cc1ncsc1CCOC(=O)c1cccc([N+](=O)[O-])c1	i	i	i	22	i	i	i	34
CCCCCC(=O)NNC(=S)NC(=O)c1cccc([N+](=O)[O-])c1	i	i	i	i	i	i	nt	nt
O=C(N[C@H](C(=O)N1CCC[C@H]1C(=O)NCc1ccccc1)c1ccccc1)c1ccc(Cl)c(Cl)c1	nt	nt	i	nt	nt	i	nt	nt
Cc1ccccc1CC1(CO)CCCN(C(=O)c2ccccc2N(C)C)C1 (configuration not stated)	i	i	i	30.8	i	i	36.1	30.7
CC(C)C(=O)N1CCN(c2ccccc2NC(=O)c2ccc([N+](=O)[O-])o2)CC1	i	i	i	35.0	61.2	i	27.6	i
Cc1[nH]c2ccccc2c1CC(=O)Nc1ccc(Nc2cccnc2)c(-c2cc(C(F)(F)F)cc(C(F)(F)F)c2)c1	nt	nt	i	nt	nt	i	nt	nt
